Screening results: PubChem BioAssay, several laboratories
RAD54 inh – inhibitors of human RAD54 branch migration, primary screen, biochemical, fluorescence, single point; DNA repair and recombination protein RAD54-like (Homo sapiens), Q92698; RAD54 Holliday junction branch migration, FAM/BHQ fluorescence; inhibition, % at 10.4 µM; 360,000 compounds, 0.14% hits; AID 602329, 2012;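 active = mean normalized replicate activity at least 40 and at least half of replicates scoring 40 or more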;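 also: 0% = median of neutral control wells and 100% = median of positive control wells; inhibitors cause a drop in the FAM fluorescence signal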
UBC13 polyUb – UBC13 polyubiquitin chain formation inhibitors, primary screen, biochemical, TR-FRET, uHTS. Ubiquitin-conjugating enzyme E2 N (Homo sapiens), P61088. AID 485273, 2010. 330,000 compounds, 0.47% hits. inhibition, % at 20 µM; in the data active = inhibition above about 45%, passing the limit was not always enough
Target sequence (P61088 whole entry, looked up): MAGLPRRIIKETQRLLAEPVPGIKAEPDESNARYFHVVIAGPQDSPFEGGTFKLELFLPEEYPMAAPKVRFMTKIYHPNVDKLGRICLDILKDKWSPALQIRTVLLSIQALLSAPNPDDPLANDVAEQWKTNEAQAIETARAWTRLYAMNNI
RAD52 inh – RAD52 DNA annealing inhibitors, primary screen, biochemical, FRET, single point, set 2. 360,000 compounds, 0.46% hits. inhibition, % at 18.7 µM. DNA repair protein RAD52 homolog (Homo sapiens), P43351. recombinant RAD52 DNA annealing, FRET fluorescence;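 active = every replicate showing at least 50% inhibition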
Target sequence (P43351 whole entry, looked up): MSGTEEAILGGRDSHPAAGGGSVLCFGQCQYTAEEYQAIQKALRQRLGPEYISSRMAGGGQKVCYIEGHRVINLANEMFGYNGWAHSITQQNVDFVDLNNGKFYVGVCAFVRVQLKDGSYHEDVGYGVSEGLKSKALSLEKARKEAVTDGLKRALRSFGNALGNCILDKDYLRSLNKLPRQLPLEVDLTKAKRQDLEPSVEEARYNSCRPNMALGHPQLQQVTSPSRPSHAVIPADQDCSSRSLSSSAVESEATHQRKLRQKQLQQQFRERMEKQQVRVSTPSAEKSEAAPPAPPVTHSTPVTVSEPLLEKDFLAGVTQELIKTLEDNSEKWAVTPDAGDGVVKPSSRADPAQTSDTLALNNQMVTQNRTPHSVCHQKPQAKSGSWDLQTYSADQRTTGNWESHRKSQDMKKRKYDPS
FID counter – compounds displacing fluorescent DNA intercalator, primary screen, artefact control for HCV NS3 helicase inhibitor project, biochemical, FID fluorescence; DNA fluorescent intercalator displacement; inhibition, % at 7.9 µM; 290,000 compounds, 0.17% hits; in the data active = inhibition above about 37%;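 also: 0% = vehicle and 100% = reference compound; higher means more ethidium bromide displaced from hairpin DNA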
Apaf-1 inh – inhibitors of human Apaf-1 apoptosome, primary screen, biochemical, DEVD-Rh110 fluorescence, uHTS; Apoptotic protease-activating factor 1 (Homo sapiens), O14727; reconstituted apoptosome caspase-3 activity; inhibition, % at 20 µM; 330,000 compounds, 0.71% hits; active = inhibition of at least 40% at 20 µM;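 also: plate controls were DMSO wells for no effect and DEVD-CHO caspase inhibitor wells for full effect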
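System: Apoptosome proteins | Medium: Hepes pH 7.5 with detergent and BSA | Also added: Cytochrome c trigger plus (Z-DEVD)2-Rh110 caspase-3 substrate | Incubation: 30 min compound preincubation, 50 min activation, room temperature | Detection: Rhodamine 110 fluorescence at Ex 480/Em 540 nm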
Neddylation inh – inhibitors of cullin neddylation, primary screen, biochemical, TR-FRET, uHTS, NAE and Ubc12; NEDD8-conjugating enzyme Ubc12 (Homo sapiens) + NEDD8-activating enzyme E1 regulatory …; calls only at 25 µM; 360,000 compounds, 0.58% hits; in the data active = inhibition above about 36%
Numbers without * were called inactive; i = inactive; . = no result shown; + = active, no number; ! = not active in a repeat. An excerpt weighted towards active compounds, which were near 1.6% of everything screened.

SMILES | RAD54 inh | UBC13 polyUb | RAD52 inh | FID counter | Apaf-1 inh | Neddylation inh
CNC(=O)c1c(NC(=O)c2cccc(C)c2)sc2c1CCC2 | 6.9 | -2.7 | -17.1 | -5.5 | 14.8 | +
COc1cc([N+](=O)[O-])ccc1NC(=O)CN1CCc2cc(OC)c(OC)cc2C1 | -8.5 | -2.8 | -14.8 | 3.5 | 44.1* | i
CC(=O)N1N=C2/C(=C/c3ccccc3)CCCC2C1c1ccccc1 (stereo not given) | . | 9.4 | -9.1 | -30.0 | 17.0 | +
CC(C)(C)c1ccc(C(=O)NNc2cc(N3CCOCC3)nc(N3CCOCC3)n2)cc1 | . | 12.2 | -29.7 | -9.5 | 36.2 | i
Nc1nnc2cc(F)ccc2n1 | -11.1 | . | -13.1 | . | . | i
COC(=O)c1nc(N)sc1-c1ccccc1 | 3.3 | 11.0 | . | 3.9 | -1.1 | +
COc1cccc(NC(=O)Nc2ccc3c(c2)C(=O)N(C)C[C@@H](OC)[C@@H](C)CN(CC2CC2)[C@@H](C)CO3)c1 | -11.7 | . | 70.4* | . | . | .
C[C@H]1CN([C@@H](C)CO)C(=O)Cc2cc(NS(=O)(=O)c3cn(C)cn3)ccc2O[C@H]1CN(C)S(=O)(=O)c1ccccc1 | -0.5 | . | 0.6 | . | . | .
Cc1cccn2c(=O)c(C=Nc3ccc(Cl)cc3)c(NCCO)nc12 | 1.1 | -4.9 | . | -5.2 | -9.3 | i
CCOC(=O)N1CCC(NC(=O)c2ccc3c(c2)sc2nc(-c4ccc(OC)cc4)cn23)CC1 | . | 9.0 | . | -2.4 | 43.7* | .
N=c1n(Cc2ccc(Cl)cc2)c2ccccc2n1CC(O)COc1ccccc1 (stereo not given) | 27.5 | 32.1 | 28.8 | 42.6* | 34.3 | i
CCc1c(C)nc2c(-c3ccccc3)c[nH]n2c1=O | -3.6 | 15.8 | -3.6 | -7.5 | -8.0 | +
ONc1cccnc1-n1nc(C(F)(F)F)cc1C(F)(F)F | . | -48.7 | . | -7.1 | 47.3* | .
Fc1ccccc1-c1nc2nc3ccccc3nc2n1CC1CCCO1 (stereo not given) | -9.5 | 3.7 | -44.7 | -22.9 | 3.2 | +
CCN1CCC(Nc2ccnc3cc(Cl)ccc23)CC1 | 19.5 | 3.7 | 6.2 | 49.8* | 1.1 | i
Cc1sc2nc3ccc(NCc4ccco4)nn3c(=O)c2c1C | . | 1.6 | . | -0.5 | -2.0 | +
O=C(Nc1ccc(F)cc1)N1CCCCN2[C@H](CO)[C@@H](c3ccc(-c4ccccc4F)cc3)[C@H]2C1 | 8.3 | . | 53.4* | . | . | .
Cn1c2ccccc2c2cc(/C=N/NC(=O)c3cc(O)ccc3O)ccc21 | -0.9 | -0.9 | -6.4 | -10.2 | 31.8 | +
CN(C)c1nc(OCc2ccccc2)c2ncc(=O)[nH]c2n1 | . | 8.4 | -15.8 | . | -7.4 | +
O=C(NCC1CC1)[C@@H]1[C@@H](CO)[C@@H]2Cn3c(ccc(C4=CCCCC4)c3=O)[C@@H]2N1Cc1ccccc1F | -10.6 | . | -3.9 | . | . | .
C[n+]1c2n(c3ccccc31)N=C(c1ccc(-c3ccccc3)cc1)CS2 | . | 16.9 | 70.5* | 23.1 | 26.6 | i
Cc1cccn2c(=O)c3cc(C(=O)NC4CCCC4)sc3nc12 | 11.1 | 3.3 | -6.5 | -20.2 | 4.7 | +
CCNC(=O)C[C@H]1CC[C@@H]2[C@H](COC[C@H](O)CN2C(=O)C2CC2)O1 | 6.7 | . | -10.1 | . | . | .
CC(C)Cn1nc(NC(=O)c2ccco2)c2cc3ccccc3nc21 | . | 8.9 | -54.5 | -31.7 | -4.0 | +
O=C(Nc1ccc(F)cc1)N1CCCCN2[C@H](CO)[C@@H](c3ccc(-c4ccccc4F)cc3)[C@@H]2C1 | 4.6 | . | 48.7 | . | . | .
SMILES | RAD54 inh | UBC13 polyUb | RAD52 inh | FID counter | Apaf-1 inh | Neddylation inh
C#CCOCCOCCOCCNc1nc(N2CCN(C(=O)CCCCCCCCCCNC(=O)[C@H](CO)n3cc(CCCSC)nn3)CC2)nc(N2CCN(C(=O)CCCCCCCCCCNC(=O)[C@H](CCCCN)n3cc(C[C@@H](C)CC)nn3)CC2)n1 | . | 118.1* | . | . | 68.2* | .
CCCCOc1ccc(C(=O)N2CCN(c3ccc(N4CCOCC4)nn3)CC2)cc1 | -5.2 | 7.5 | -4.0 | . | 13.3 | +
Cc1noc(C)c1S(=O)(=O)Nc1ccc2c(c1)C(=O)N([C@H](C)CO)C[C@H](C)[C@@H](CN(C)Cc1ccc(C(F)(F)F)cc1)OCCCC[C@H](C)O2 | -4.9 | . | 13.5 | . | . | .
CCN=C1S/C(=C\c2ccc(Sc3ccc(Cl)cc3)o2)C(=O)N1CC | -14.6 | -5.7 | . | -3.8 | 14.2 | +
O=C1OC(Nc2cc(Br)cc3cccnc23)c2ccccc21 (stereo not given) | -0.2 | -61.6 | 1.8 | -2.5 | 96.8* | i
CCS(=O)(=O)Nc1ccc2c(c1)C(=O)N(C)[C@@H]1CC[C@@H](CC(=O)NC)O[C@@H]1CO2 | -7.3 | . | -8.9 | . | . | .
C#CCOCCOCCOCCNc1nc(N2CCN(C(=O)CCCCCCCCCCNC(=O)[C@H]([C@@H](C)CC)n3cc(CCCCN=C(N)N)nn3)CC2)nc(N2CCN(C(=O)CCCCCCCCCCNC(=O)[C@H](CCCCN)n3cc(C[C@@H](C)CC)nn3)CC2)n1 | . | 122.2* | . | . | 55.5* | .
CC(=O)OCCc1[nH]c2ccccc2c1C | 8.4 | -1.9 | -4.1 | -21.3 | 4.5 | i
C[C@H]1CN([C@@H](C)CO)S(=O)(=O)c2ccc(C3=CCCC3)cc2O[C@@H]1CN(C)C(=O)CN(C)C | -1.1 | . | -5.8 | . | . | .
CCc1cc(=O)oc2cc(OS(C)(=O)=O)ccc12 | -3.2 | 2.8 | . | 2.8 | 3.2 | +
O=C1c2ccccc2NC(c2ccc(O)c(O)c2)N1c1ccccc1Cl (stereo not given) | -17.5 | 15.6 | -6.9 | -5.0 | 2.4 | +
CN(C)CC(=O)Nc1ccc2c(c1)[C@H]1C[C@@H](CC(=O)NCc3cccnc3)O[C@@H](CO)[C@H]1O2 | 2.2 | . | 3.2 | . | . | .
CO[C@@H]1CN(C)C(=O)c2ccc(NS(=O)(=O)c3ccc(Cl)cc3)cc2OC[C@H](C)N(C)C[C@@H]1C | 0.3 | . | 2.9 | . | . | .
Oc1ccccc1CNc1cnc2ccccc2c1 | -1.8 | 15.1 | -6.9 | -5.0 | -8.7 | +
O=C(c1cccc(F)c1)N1CC[C@@H]2[C@H]1c1cc(C#Cc3ccc(F)cc3)ccc1N[C@@H]2CO | -9.3 | . | -151.3 | . | . | .
COc1cccc(N2CCN(C(=O)c3cccn4c(=O)c5c(C)c(C)sc5nc34)CC2)c1 | . | 29.3 | -14.6 | -1.1 | 15.2 | +
O=C(CSc1nc(=O)n2ccccc2n1)NCc1ccccc1 | -2.7 | -9.1 | -6.5 | . | -0.9 | i
